Test results reported in paper PMC6468299 (Nucleic Acids Research, 2019).
Marks after values point to notes of the source that are not given here.

Legend:
[1] = molecular target: T1, human mitochondrial DNA polymerase γ (Pol-γ exo-mutant) (Homo sapiens, UniProt P54098, D198A/E200A); test: Pol-γ primer extension; format: biochemical
T1 sequence (P54098 26-1239 D198A/E200A limits assumed): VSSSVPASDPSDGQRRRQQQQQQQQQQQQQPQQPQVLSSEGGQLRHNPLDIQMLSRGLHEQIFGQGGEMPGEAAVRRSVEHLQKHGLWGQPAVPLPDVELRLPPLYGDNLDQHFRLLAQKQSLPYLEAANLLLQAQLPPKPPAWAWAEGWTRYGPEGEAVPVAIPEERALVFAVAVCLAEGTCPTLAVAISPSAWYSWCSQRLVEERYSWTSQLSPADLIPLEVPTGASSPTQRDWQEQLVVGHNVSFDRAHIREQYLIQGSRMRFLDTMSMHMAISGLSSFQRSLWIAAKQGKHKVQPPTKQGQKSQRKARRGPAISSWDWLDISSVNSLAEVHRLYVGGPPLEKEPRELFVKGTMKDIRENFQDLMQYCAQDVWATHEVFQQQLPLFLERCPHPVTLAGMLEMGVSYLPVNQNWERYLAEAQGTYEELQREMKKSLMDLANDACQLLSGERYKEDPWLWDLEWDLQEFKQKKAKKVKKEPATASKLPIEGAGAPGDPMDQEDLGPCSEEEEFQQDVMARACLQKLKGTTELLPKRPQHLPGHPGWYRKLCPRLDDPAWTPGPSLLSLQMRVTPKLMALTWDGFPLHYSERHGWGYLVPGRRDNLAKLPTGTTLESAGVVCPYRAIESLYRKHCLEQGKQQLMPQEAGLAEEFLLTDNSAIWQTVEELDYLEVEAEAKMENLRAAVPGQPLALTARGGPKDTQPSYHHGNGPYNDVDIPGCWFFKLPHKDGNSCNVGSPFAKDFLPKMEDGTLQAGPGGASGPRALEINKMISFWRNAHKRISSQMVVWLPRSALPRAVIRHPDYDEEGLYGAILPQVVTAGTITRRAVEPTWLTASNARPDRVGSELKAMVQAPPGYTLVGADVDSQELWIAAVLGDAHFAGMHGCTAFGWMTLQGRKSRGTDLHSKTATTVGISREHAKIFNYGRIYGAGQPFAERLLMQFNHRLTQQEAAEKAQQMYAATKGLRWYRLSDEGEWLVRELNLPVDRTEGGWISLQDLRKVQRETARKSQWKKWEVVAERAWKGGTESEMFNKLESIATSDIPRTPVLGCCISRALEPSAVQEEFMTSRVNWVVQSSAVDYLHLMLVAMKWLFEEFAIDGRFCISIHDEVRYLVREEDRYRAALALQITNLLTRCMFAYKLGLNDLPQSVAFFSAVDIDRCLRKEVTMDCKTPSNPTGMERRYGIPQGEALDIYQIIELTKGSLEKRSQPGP
Outline: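 Exonuclease-deficient human Pol-γ (40 units) was used with 100 nM DNA template and 100 nM Atto-425-labelled 14-mer DNA primer. Substrate was 1 mM dNTP or 2′-F-NTP, or mixtures 100:1 to 1:100 (1:1 both 1 mM). Products were separated by fluorescence IEX-HPLC (ex 436/em 485 nm) at pH 11. Products under 1.0% peak area were called not detected.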

[2] = molecular target: Human mitochondrial RNA polymerase (POLRMT) (Homo sapiens, UniProt O00411); test: POLRMT primer extension; format: biochemical
Outline: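 Reactions contained 200 nM DNA template, 25 nM Atto-425-labelled 12-mer RNA primer and 300 nM human POLRMT. Substrate was 1 mM NTP or 2′-F-NTP, or mixtures from 100:1 to 1:100 (1:1 both 1 mM). Products were resolved by fluorescence anion-exchange HPLC (ex 436/em 485 nm, pH 11 NaBr gradient). Products under 1.0% peak area were called not detected.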

[3] = test system: human mitochondrial Pol-γ; conditions: absence of endogenous dNTPs; cited from earlier work
Pol-γ (exo- mutant) = molecular target: T2, Pol-γ (exo- mutant) (Homo sapiens, UniProt P54098, D198A/E200A); test: Non-obligate chain termination assay; format: biochemical; conditions: for chain elongation with analog in excess over dTTP: analog 1 μM at 10-fold (FIAU-TP also 100-fold) excess over dTTP; for chain elongation with analog substituted for dTTP: analog 1 μM, no dTTP; for effect on chain elongation in the presence of native dTTP: dTTP 1 μM, analog at 0.01, 0.1 or 1 μM, 37°C, 10 min
T2 sequence (P54098 26-1239 D198A/E200A limits assumed): T1 sequence (P54098 26-1239 D198A/E200A limits assumed)
Outline: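 A 23-mer DNA primer was 5′-end labelled with γ-³²P ATP and annealed to a 50-mer template. Extension required reading through nine consecutive template adenosines. Reactions used 10 units exonuclease-deficient human Pol-γ, with test analogue (0.01–1 μM) alone or with dTTP, plus native dATP/dCTP/dGTP, for 10 min at 37°C. Samples were stopped with loading dye, heated 100°C 5 min, run on 12% urea PAGE and phosphorimaged.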

Chain of Human mitochondrial RNA polymerase (POLRMT) (O00411 42-1230): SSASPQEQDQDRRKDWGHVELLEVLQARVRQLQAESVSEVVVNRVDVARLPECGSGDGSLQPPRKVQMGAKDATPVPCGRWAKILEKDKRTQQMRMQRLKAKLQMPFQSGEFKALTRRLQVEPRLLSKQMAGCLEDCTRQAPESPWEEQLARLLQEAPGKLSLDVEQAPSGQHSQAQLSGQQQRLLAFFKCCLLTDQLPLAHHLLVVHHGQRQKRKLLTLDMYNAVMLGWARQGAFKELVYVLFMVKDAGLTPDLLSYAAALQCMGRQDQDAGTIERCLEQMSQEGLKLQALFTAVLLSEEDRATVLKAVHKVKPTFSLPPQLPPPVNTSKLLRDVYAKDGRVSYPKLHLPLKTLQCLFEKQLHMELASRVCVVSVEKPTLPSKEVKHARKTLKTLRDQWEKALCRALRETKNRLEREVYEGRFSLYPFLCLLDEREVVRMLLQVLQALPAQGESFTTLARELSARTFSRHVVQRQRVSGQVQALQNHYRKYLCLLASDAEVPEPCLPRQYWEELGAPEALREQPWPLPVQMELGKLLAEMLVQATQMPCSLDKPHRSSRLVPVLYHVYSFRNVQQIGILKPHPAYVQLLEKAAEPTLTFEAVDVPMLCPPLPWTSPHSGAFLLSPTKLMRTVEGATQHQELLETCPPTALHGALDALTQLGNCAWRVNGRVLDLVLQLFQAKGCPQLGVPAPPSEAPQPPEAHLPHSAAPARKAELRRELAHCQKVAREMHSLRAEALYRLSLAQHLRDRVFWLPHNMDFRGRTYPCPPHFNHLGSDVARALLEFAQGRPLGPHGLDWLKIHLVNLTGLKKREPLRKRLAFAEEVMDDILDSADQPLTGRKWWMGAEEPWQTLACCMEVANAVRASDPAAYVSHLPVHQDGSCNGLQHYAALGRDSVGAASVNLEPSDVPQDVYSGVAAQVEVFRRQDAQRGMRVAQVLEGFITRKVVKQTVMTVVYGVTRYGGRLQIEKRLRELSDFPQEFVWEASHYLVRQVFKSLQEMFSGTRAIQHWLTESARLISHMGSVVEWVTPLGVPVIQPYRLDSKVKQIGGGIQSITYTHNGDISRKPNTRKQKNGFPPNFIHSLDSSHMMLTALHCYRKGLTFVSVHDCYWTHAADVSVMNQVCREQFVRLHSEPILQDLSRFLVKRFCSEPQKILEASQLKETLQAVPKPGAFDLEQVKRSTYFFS

% 2′-F product ([1]; F only) | % Native product ([1]; Native only (no 2′-F-NTP)) | % Native product ([1]; Native:F ratio 1:1) | % Native product ([1]; Native:F ratio 1:10) | % 2′-F product ([1]; Native:F ratio 1:100) | % Native product ([1]; Native:F ratio 1:100) | % 2′-F product ([2]; F only) | % Native product ([2]; Native only (no 2′-F-NTP)) | % Native product ([2]; Native:F ratio 1:1) | % Native product ([2]; Native:F ratio 1:10) | % Native product ([2]; Native:F ratio 1:100) | Compound | % 2′-F product ([1]; Native:F ratio 1:1) | % 2′-F product ([1]; Native:F ratio 1:10) | % 2′-F product ([2]; Native:F ratio 1:1) | % 2′-F product ([2]; Native:F ratio 1:10) | % 2′-F product ([2]; Native:F ratio 1:100) | misincorporation frequency relative to the natural dTTP/dNTP [3] [%] | chain elongation with analog in excess over dTTP (Pol-γ (exo- mutant)) | chain elongation with analog substituted for dTTP (Pol-γ (exo- mutant)) | effect on chain elongation in the presence of native dTTP (Pol-γ (exo- mutant))
94.2^a % | 95.9^a % | 96.3^a % | 97.1^a % | 17.6^b % | 79.8^b % | 42.6^a % | 69.2^a % | 67.8^a % | 63.5^a % | 51.4^a % | Nc1ncnc2c1ncn2[C@@H]1O[C@H](COP(=O)(O)OP(=O)(O)OP(=O)(O)O)[C@@H](O)[C@H]1F [2′-F-ATP] | ND (not detected (integration peak area <1.0%)) | ND (not detected (integration peak area <1.0%)) | ND (not detected (integration peak area <1.0%)) | ND (not detected (integration peak area <1.0%)) | ND (not detected (integration peak area <1.0%)) | – | – | – | –
73.9^a % | 89.2^a % | 85.0^a % | 88.9^a % | 23.7^b % | 56.0^b % | 78.9^a % | 95.0^a % | 96.4^a % | 83.4^a % | 69.2^b % | Nc1nc2c(ncn2[C@@H]2O[C@H](COP(=O)(O)OP(=O)(O)OP(=O)(O)O)[C@@H](O)[C@H]2F)c(=O)[nH]1 [2′-F-GTP] | ND (not detected (integration peak area <1.0%)) | ND (not detected (integration peak area <1.0%)) | ND (not detected (integration peak area <1.0%)) | ND (not detected (integration peak area <1.0%)) | 8.9^b % | 16 | – | – | –
94.4^a % | 98.3^a % | 91.7^b % | – | 82.7^b % | – | 21.0^a % | 34.6^a % | 25.1^a % | 25.4^a % | 24.10^b % | O=c1[nH]c(=O)n([C@@H]2O[C@H](COP(=O)(O)OP(=O)(O)OP(=O)(O)O)[C@@H](O)[C@@H]2F)cc1I [FIAU-TP, fialuridine triphosphate, reference compound] | 4.5^b % | 44.0^b % | ND (not detected (integration peak area <1.0%)) | ND (not detected (integration peak area <1.0%)) | 1.1^b % | 125 | continued to strongly impair elongation | restricted elongation products to 31 nucleotides in length | caused a reduction in full-length product and an increase in shorter products at the highest concentration

More lines, now with the values behind:

Compound | % 2′-F product ([1]; F only) | % Native product ([1]; Native only (no 2′-F-NTP)) | % Native product ([1]; Native:F ratio 1:1) | % Native product ([1]; Native:F ratio 1:10) | % 2′-F product ([1]; Native:F ratio 1:100) | % Native product ([1]; Native:F ratio 1:100) | % 2′-F product ([2]; F only) | % Native product ([2]; Native only (no 2′-F-NTP)) | % Native product ([2]; Native:F ratio 1:1) | % Native product ([2]; Native:F ratio 1:10) | % Native product ([2]; Native:F ratio 1:100) | % 2′-F product ([1]; Native:F ratio 1:1) | % 2′-F product ([1]; Native:F ratio 1:10) | % 2′-F product ([2]; Native:F ratio 1:1) | % 2′-F product ([2]; Native:F ratio 1:10) | % 2′-F product ([2]; Native:F ratio 1:100) | misincorporation frequency relative to the natural dTTP/dNTP [3] [%] | chain elongation with analog in excess over dTTP (Pol-γ (exo- mutant)) | chain elongation with analog substituted for dTTP (Pol-γ (exo- mutant)) | effect on chain elongation in the presence of native dTTP (Pol-γ (exo- mutant))
Nc1ccn([C@@H]2O[C@H](COP(=O)(O)OP(=O)(O)OP(=O)(O)O)[C@@H](O)[C@H]2F)c(=O)n1 [2′-F-CTP] | 94.0^a % | 97.3^a % | 96.2^a % | 90.6^b % | 30.9^b % | 64.5^b % | 58.7^a % | 48.8^a % | 39.3^a % | 43.7^a % | 37.0^b % | ND (not detected (integration peak area <1.0%)) | 4.4^b % | ND (not detected (integration peak area <1.0%)) | ND (not detected (integration peak area <1.0%)) | 9.1^b % | – | – | – | –
O=c1ccn([C@@H]2O[C@H](COP(=O)(O)OP(=O)(O)OP(=O)(O)O)[C@@H](O)[C@H]2F)c(=O)[nH]1 [2′-F-UTP] | 87.3^a % | 83.3^a % | 83.8^a % | 90.0^b % | 7.6^b % | 80.1^b % | 31.8^a % | 40.8^a % | 32^a % | 45.3^a % | 35.6^a % | ND (not detected (integration peak area <1.0%)) | 2.9^b % | ND (not detected (integration peak area <1.0%)) | ND (not detected (integration peak area <1.0%)) | ND (not detected (integration peak area <1.0%)) | 0.5 | the presence of dTTP reduced the elongation defect | weak smear of elongated species with very little full-length product | essentially no impact on chain elongation
